# Results of several laboratories.
# Compare with care: the assays were run in different laboratories.
# CA2: Carbonic anhydrase 2 (CA2, Homo sapiens, UniProt P00918)
# MMP8: Neutrophil collagenase (MMP8, Homo sapiens, UniProt P22894)
SMILES,target,effect on,mode,technique,concentration,inhibition [%]
O=C(Nc1cccnn1)N1CCN([C@@H]2CCOc3cc(C(F)(F)F)ccc32)CC1,"cGMP-dependent 3',5'-cyclic phosphodiesterase (PDE2A, Homo sapiens, UniProt O00408)",enzyme activity,inhibitor,,20 µM,3
C[C@H](C(=O)N[C@H]1COc2ccccc2[C@@H]1S(C)(=O)=O)c1ccc(F)cc1,CA2,enzyme activity,inhibitor,,10 µM,8
Cn1cc(-c2cccc(N3CCc4c(sc5c4CC(C)(C)C5)C3=O)c2CO)cc(Nc2ccncn2)c1=O,"G protein-coupled receptor kinase 3 (GRK3, Homo sapiens, UniProt P35626)",enzyme activity,inhibitor,,1 µM,16
NC(CO)C(=O)N/N=C/c1ccc(O)c(O)c1 (stereo not shown),"Genome polyprotein, protease (Coxsackievirus B3, UniProt P03313)",enzyme activity,inhibitor,FRET,50 µM,55.9
Cc1ncc(C)n2nc(/C=C/c3nc(N4CCCC4)cc(N4CCOCC4)n3)nc12,"5-hydroxytryptamine receptor 1D (Htr1d, Rattus norvegicus, UniProt P28565)",ligand displacement,,,10 µM,-1
COCc1c(-c2cc3cc(C)cc(OC)c3s2)c2c(N)ncnn2c1CN1CCNC(=O)C1,CA2,enzyme activity,inhibitor,,10 µM,44
CCN(CC)CCCC[C@H](NC(=O)[C@H](CC(C)C)NC(=O)[C@H](C)NC(=O)[C@H](Cc1ccccc1)NC(=O)c1ccc(C(C)(C)C)cc1)C(=O)N[C@@H](CO)C(=O)OC,"Cholecystokinin receptor type A (CCKAR, Homo sapiens, UniProt P32238)",ligand displacement,,radioligand,10 µM,33
COc1cc(Nc2ncc(F)c(Nc3ccc4c(n3)NC(=O)C(C)(C)O4)n2)cc(OC)c1OC,"Receptor-interacting serine/threonine-protein kinase 4 (RIPK4, Homo sapiens, UniProt P57078)",binding,,,10 µM,96
C#Cc1n[nH]c2c(-c3cn(C(C)c4ccccn4)c(=O)[nH]c3=O)cc(F)cc12 (stereo not shown),"Misshapen-like kinase 1 (MINK1, Homo sapiens, UniProt Q8N4C8)",enzyme activity,inhibitor,,1 µM,-10.4
COc1ccc(S(=O)(=O)N(CC(=O)NO)CC(C)C)cc1,MMP8,enzyme activity,inhibitor,,1 µM,91
Cn1cc(-c2cc(F)cc(N3CCn4c(cc5c4CCCC5)C3=O)c2CO)cc(Nc2ccc(N3CCN(C4COC4)CC3)cn2)c1=O,"Serine/threonine-protein kinase WNK2 (WNK2, Homo sapiens, UniProt Q9Y3S1)",enzyme activity,inhibitor,,0.1 µM,-12
N=C(N)c1ccc2cc(OC(=O)c3ccc(N=C(N)N)cc3)ccc2c1,MMP8,enzyme activity,inhibitor,,10 µM,0
CC(C)=CCCC1(C)C=Cc2c(O)c3c(c(CC=C(C)C)c2O1)OC12C(=CC4CC1C(C)(C)OC2(C/C=C(/C)C(=O)O)C4O)C3=O (stereo not shown),"N-lysine methyltransferase KMT5A (KMT5A, Homo sapiens, UniProt Q9NQR1)",cell-free assay,,,10 µM,7
